Measured values published in ChEMBL document CHEMBL4422612, “Small Molecule Inhibitor that Stabilizes the Autoinhibited Conformation of the Oncogenic Tyrosine Phosphatase SHP2” (J Med Chem, 2019).
Calls of active or inactive are those of the source. The calls are words filed in the database; no cut-off is given here.

target: T1, Tyrosine-protein phosphatase non-receptor type 11 (Homo sapiens) (UniProt Q06124); assay: Inhibition of wild type recombinant human SHP2 at 50 uM using H-Glu-Phe-pTyr-Ala-Glu-Val-Gly-Arg-Ser-Pro-Pro-Asp-Pro-Ala-Lys as substrate preincubated for 30 mins followed by substrate addition and measured after 30 mins by Malachite Green-reagent based assay
T1 sequence (whole entry): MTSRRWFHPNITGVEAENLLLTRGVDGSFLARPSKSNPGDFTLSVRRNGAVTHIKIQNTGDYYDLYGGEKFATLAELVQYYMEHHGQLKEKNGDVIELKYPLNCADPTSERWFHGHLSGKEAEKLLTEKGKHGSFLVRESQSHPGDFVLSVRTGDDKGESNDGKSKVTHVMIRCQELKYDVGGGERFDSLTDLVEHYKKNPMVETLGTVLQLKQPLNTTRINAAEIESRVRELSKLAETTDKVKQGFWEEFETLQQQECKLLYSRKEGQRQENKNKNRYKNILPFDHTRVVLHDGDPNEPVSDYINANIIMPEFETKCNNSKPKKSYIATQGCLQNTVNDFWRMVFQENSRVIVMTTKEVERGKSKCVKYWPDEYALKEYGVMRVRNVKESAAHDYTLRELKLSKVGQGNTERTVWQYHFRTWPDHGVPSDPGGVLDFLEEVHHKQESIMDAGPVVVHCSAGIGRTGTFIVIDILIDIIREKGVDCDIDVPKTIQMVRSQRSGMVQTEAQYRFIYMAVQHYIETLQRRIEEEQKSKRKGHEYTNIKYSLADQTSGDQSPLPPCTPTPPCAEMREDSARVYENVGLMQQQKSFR
Method in brief: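 Full-length SHP2 or SHP1 (0.1 µg) preincubated with compound 30 min at room temperature in 25 mM Tris-HCl pH 7.4, 50 mM NaCl, 5 mM DTT, 2.5 mM EDTA. Phospho-peptide substrate added to 50 µM final; 30 min at 30 °C. Released phosphate read by Malachite Green at OD620. IC50 from six concentrations; three experiments.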

inhibition, active:
CCOc1cc(O)c(C(=O)/C=C/c2ccc(Cl)cc2)cc1CN1CCCC1
CCOc1cc(O)c(C(=O)/C=C/c2ccc(Cl)cc2Cl)cc1CN1CCNCC1C (centres undefined)
C=CCOc1cc(O)c(C(=O)/C=C/c2ccc(Cl)cc2Cl)cc1CN1CCC(O)CC1
CCOc1cc(O)c(C(=O)/C=C/c2ccc(Cl)cc2Cl)cc1CN(CC)CC
CCOc1cc(O)c(C(=O)/C=C/c2ccc(Cl)cc2Cl)cc1CN1CCCCC1
CCOc1cc(O)c(C(=O)/C=C/c2ccc(OC)cc2)cc1CN1CCCCC1
CCOc1cc(O)c(C(=O)/C=C/c2ccc(Cl)cc2Cl)cc1CN1CCC(O)CC1
CCOc1cc(O)c(C(=O)/C=C/c2ccc(Cl)cc2Cl)cc1CN1C[C@@H](O)C[C@@H]1C(C)=O
C=CCOc1cc(O)c(C(=O)/C=C/c2ccc(Cl)cc2Cl)cc1CN1CCCCC1
